Measurements taken from ChEMBL document CHEMBL3259611, “Suppression of inflammatory responses by handelin, a guaianolide dimer from Chrysanthemum boreale, via downregulation of NF-κB signaling and pro-inflammatory cytokine production” (J Nat Prod, 2014).
Activity calls are given as the source filed them. The rule behind the calls is not given here.

How the values were obtained:
RAW264.7 [1] = test: Antiinflammatory activity in mouse RAW264.7 cells assessed as inhibition of LPS-induced iNOS mRNA expression at 20 uM after 5 hrs by RT-PCR analysis relative to control; assay type: functional
Outline: (§1)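 RAW 264.7 cells exposed to 1 μg/mL LPS with or without compound for 5 h. Total RNA was analysed by RT-PCR: 25−30 cycles with annealing at 55 °C. Products were separated on 2% agarose gel with SYBR-Safe staining. Experiments in triplicate.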

RAW264.7 [2] = test: Antiinflammatory activity in mouse RAW264.7 cells assessed as inhibition LPS-induced IL-1beta protein expression after 4 hrs by Western blotting analysis; assay type: functional, cell-based
Outline: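 RAW 264.7 cells stimulated with LPS (1 μg/mL) with or without compound for 4 h. Lysates were resolved by 6−15% SDS-PAGE and blotted to PVDF. Blocked in 5% milk/PBST, primary antibody overnight at 4 °C, secondary antibody 2 h, detected by ECL. Triplicate, representative of three experiments.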

Mus musculus [3] = test: Antiinflammatory activity in ICR mouse ear edema model assessed as inhibition of TPA-induced ear edema at 20 mg/kg, po administered 30 mins prior to TPA challenge measured after 4 hrs relative to vehicle-treated control; assay type: functional
Outline: (§2)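 ICR mice (male, 18−20 g, 5 weeks old) dosed orally 30 min before TPA (1.0 μg in 20 μL acetone) was applied to inner and outer surfaces of the right ear. Killed by cervical dislocation after 4 h. Edema taken as the weight of a 5 mm punch biopsy of the right ear over the left. Ear homogenates were Western blotted for iNOS, COX-2 and IL-1β.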

Mus musculus [4] = test: Antiinflammatory activity in ICR mouse ear edema model assessed as inhibition of TPA-induced COX2 protein expression in ear tissue at 10 to 20 mg/kg, po administered 30 mins prior to TPA challenge measured after 4 hrs by Western blotting analysis relative to vehicle-treated control; assay type: functional, organism-based; outline: as §2
Mus musculus [5] = test: Antiinflammatory activity in ICR mouse ear edema model assessed as inhibition of TPA-induced IL-1beta protein expression in ear tissue at 10 to 20 mg/kg, po administered 30 mins prior to TPA challenge measured after 4 hrs by Western blotting analysis relative to vehicle-treated control; assay type: functional, organism-based; outline: as §2
RAW264.7 [6] = test: Antiinflammatory activity in mouse RAW264.7 cells assessed as inhibition of LPS-induced iNOS protein expression at 40 uM after 16 hrs by Western blotting analysis relative to control; assay type: functional
Outline: (§3)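 RAW 264.7 cells given LPS (1 μg/mL) with or without compound for 16 h. Cell lysates were Western blotted for iNOS and COX-2 (6−15% SDS-PAGE, PVDF, ECL detection). Performed in triplicate.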

RAW264.7 [7] = test: Antiinflammatory activity in mouse RAW264.7 cells assessed as inhibition of LPS-induced COX2 protein expression at 20 uM after 16 hrs by Western blotting analysis relative to control; assay type: functional; outline: as §3
RAW264.7 [8] = test: Antiinflammatory activity in mouse RAW264.7 cells assessed as inhibition of LPS-induced iNOS mRNA expression at 10 uM after 5 hrs by RT-PCR analysis relative to control; assay type: functional; outline: as §1
RAW264.7 [9] = test: Antiinflammatory activity in mouse RAW264.7 cells assessed as inhibition of LPS-induced COX2 mRNA expression at 10 uM after 5 hrs by RT-PCR analysis relative to control; assay type: functional; outline: as §1
RAW264.7 [10] = test: Inhibition of LPS-induced NFkappaB transcriptional activity in mouse RAW264.7 cells assessed as reduction of phosphorylated IkappaB-alpha level at 40 uM after 30 mins by Western blotting analysis relative to control; assay type: cell-based
Outline: (§4)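 Macrophages were exposed to compound for 30 min before LPS stimulation, with proteins extracted 30 min later. Nuclear extracts were prepared in Tris/KCl/NP-40 lysis buffer, then 420 mM NaCl buffer, and the cytosolic fraction was kept for IκB-α. Western blot on PVDF with ECL detection. Tests in triplicate; representative of three separate experiments.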

RAW264.7 [11] = test: Inhibition of LPS-induced NFkappaB transcriptional activity in mouse RAW264.7 cells assessed as […] at 20 uM after 30 mins by Western blotting analysis relative to control; assay type: cell-based; outline: as §4
[12] = molecular target: Transcription factor p65 (Mus musculus) (UniProt Q04207); test: Inhibition of LPS-induced NF-kappaB p65 binding to DNA in mouse RAW264.7 cells at 10 to 40 uM after 1.5 hrs by spectrophotometry in presence of mutant oligonucleotide; assay type: cell-based
Chain of Transcription factor p65 (Mus musculus) (Q04207 whole entry): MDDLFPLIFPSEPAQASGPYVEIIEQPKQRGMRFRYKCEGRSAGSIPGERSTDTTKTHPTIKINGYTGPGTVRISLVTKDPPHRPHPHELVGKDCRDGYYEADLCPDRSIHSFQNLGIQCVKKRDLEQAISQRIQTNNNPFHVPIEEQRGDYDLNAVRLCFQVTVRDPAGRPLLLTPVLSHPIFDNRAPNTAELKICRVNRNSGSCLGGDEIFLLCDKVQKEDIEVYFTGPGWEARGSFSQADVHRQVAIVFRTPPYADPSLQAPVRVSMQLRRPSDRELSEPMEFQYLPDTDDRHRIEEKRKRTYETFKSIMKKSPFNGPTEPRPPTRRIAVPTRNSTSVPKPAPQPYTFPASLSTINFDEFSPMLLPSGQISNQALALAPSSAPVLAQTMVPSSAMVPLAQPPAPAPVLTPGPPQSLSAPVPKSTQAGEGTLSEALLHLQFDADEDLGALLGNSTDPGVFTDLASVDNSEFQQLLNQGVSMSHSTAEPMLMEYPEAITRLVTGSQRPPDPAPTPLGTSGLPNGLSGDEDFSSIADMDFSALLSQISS

RAW264.7 [13] = test: Antiinflammatory activity in mouse RAW264.7 cells assessed as inhibition LPS-induced TNF-alpha protein expression at 10 uM after 4 hrs by Western blotting analysis relative to control; assay type: functional
RAW264.7 [14] = test: Antiinflammatory activity in mouse RAW264.7 cells assessed as inhibition LPS-induced TNF-alpha mRNA expression at 40 uM after 4 hrs by RT-PCR analysis relative to control; assay type: functional
Outline: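 RAW 264.7 cells stimulated with LPS (1 μg/mL) with or without compound for 4 h. Total RNA was isolated and cytokine mRNA was analysed by RT-PCR: 94 °C 4 min, then 25−30 cycles of 94/55/72 °C for 30 s each, then 72 °C 5 min. Products were run on 2% agarose and stained with SYBR-Safe. Triplicate, representative of three experiments.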

JNK1/JNK2 (Mus musculus) = JNK1/JNK2 (Mus musculus) (UniProt Q91Y86+Q9WTU6); test: Inhibition LPS-induced JNK1/2 phosphorylation at Thr183/[…] in mouse RAW264.7 cells at 20 uM administered 30 mins prior to LPS challenge measured after 30 mins by Western blotting analysis; assay type: cell-based
Chain of JNK1/JNK2 (Mus musculus) (Q91Y86 whole entry, looked up): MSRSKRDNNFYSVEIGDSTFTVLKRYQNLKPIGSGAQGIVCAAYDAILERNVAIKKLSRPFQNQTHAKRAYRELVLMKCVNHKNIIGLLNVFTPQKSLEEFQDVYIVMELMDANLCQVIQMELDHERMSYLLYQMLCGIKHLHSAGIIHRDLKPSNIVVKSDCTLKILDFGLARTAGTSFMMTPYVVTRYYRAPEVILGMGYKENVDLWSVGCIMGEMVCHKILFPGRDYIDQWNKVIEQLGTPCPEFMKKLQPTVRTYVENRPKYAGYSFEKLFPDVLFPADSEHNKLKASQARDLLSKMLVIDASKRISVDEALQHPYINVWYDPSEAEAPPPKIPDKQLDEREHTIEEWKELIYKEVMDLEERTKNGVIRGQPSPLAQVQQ
Chain of JNK1/JNK2 (Mus musculus) (Q9WTU6 whole entry, looked up): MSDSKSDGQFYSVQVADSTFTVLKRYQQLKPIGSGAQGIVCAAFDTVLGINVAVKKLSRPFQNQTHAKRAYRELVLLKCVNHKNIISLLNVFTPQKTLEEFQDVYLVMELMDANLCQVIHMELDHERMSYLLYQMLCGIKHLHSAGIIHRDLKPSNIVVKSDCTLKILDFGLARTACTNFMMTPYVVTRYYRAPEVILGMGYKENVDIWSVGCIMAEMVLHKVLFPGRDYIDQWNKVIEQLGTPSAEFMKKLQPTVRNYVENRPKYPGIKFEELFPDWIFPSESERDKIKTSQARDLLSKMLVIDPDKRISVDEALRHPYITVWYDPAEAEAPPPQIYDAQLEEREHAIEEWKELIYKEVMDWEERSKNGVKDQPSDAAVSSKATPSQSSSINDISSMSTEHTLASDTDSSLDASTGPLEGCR
Outline: (§5)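 RAW 264.7 cells pretreated with compound for 30 min, then stimulated with LPS for 30 min. Protein extracts were Western blotted for phosphorylated ERK and JNK (SDS-PAGE, PVDF, ECL detection).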

[15] = molecular target: Mitogen-activated protein kinase 1 and 3 (ERK2 and ERK1) (Mus musculus) (UniProt P63085+Q63844); test: Inhibition LPS-induced ERK1/2 phosphorylation at Thr202/Tyr204 in mouse RAW264.7 cells at 20 uM administered 30 mins prior to LPS challenge measured after 30 mins by Western blotting analysis; assay type: cell-based; outline: as §5
Chain of Mitogen-activated protein kinase 1 and 3 (ERK2 and ERK1) (Mus musculus) (P63085 whole entry, looked up): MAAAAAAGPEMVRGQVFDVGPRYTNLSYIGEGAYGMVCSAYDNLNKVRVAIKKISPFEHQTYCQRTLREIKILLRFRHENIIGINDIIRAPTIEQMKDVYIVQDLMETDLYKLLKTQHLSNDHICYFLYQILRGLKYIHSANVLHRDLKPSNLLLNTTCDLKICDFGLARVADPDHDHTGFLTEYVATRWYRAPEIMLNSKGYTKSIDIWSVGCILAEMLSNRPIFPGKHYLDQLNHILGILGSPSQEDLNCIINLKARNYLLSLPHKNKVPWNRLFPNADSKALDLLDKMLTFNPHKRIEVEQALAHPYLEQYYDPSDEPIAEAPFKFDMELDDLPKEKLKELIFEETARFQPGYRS
Chain of Mitogen-activated protein kinase 1 and 3 (ERK2 and ERK1) (Mus musculus) (Q63844 whole entry, looked up): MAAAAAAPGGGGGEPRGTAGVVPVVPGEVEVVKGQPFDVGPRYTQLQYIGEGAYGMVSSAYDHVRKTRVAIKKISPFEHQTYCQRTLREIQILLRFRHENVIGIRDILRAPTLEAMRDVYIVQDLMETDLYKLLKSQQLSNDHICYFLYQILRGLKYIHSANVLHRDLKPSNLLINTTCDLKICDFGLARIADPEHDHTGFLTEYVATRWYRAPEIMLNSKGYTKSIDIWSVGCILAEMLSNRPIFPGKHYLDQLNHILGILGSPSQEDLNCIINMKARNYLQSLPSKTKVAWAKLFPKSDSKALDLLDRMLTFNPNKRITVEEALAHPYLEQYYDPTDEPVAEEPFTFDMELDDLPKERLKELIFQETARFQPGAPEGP

Rattus norvegicus = test: Antiinflammatory activity in po dosed rat paw edema model assessed as inhibition of carrageenan-induced serum IL-1beta production administered 30 mins prior to carrageenan challenge measured after 6 hrs by ELISA relative to vehicle-treated control

C=C1C(=O)O[C@@H]2[C@@H]3[C@@]4(C=C[C@@]3(C)[C@]3(C4)C(=O)O[C@@H]4[C@H]5C(C)=CC[C@H]5[C@](C)(O)C[C@H](OC(C)=O)[C@H]43)[C@](C)(O)CC[C@@H]12
fold change (FC) (RAW264.7 [1]): 0.67 | inhibition (RAW264.7 [2]): Dose-dependent effect | inhibition in vivo at 20 mg/kg (Mus musculus [3]): 56% | inhibition (Mus musculus [4]): Active | inhibition (Mus musculus [5]): Active | fold change (FC) (RAW264.7 [6]): 0.13 | fold change (FC) (RAW264.7 [7]): 0.2 | fold change (FC) (RAW264.7 [8]): 0.74 | fold change (FC) (RAW264.7 [9]): 0.63 | fold change (FC) (RAW264.7 [10]): 0.44 | fold change (FC) (RAW264.7 [11]): 1.85 | inhibition [12]: Active | fold change (FC) (RAW264.7 [13]): 0.9 | fold change (FC) (RAW264.7 [14]): 0.1 | fold change (FC) (JNK1/JNK2 (Mus musculus)): 0.54 | fold change (FC) [15]: 0.79 | inhibition (Rattus norvegicus): Dose-dependent effect
